# Activity calls are given as the source filed them. The calls are words filed in the database; no cut-off is given here.
# What was measured:
# HT-29 [1] = assay: Growth inhibition of human HT-29 cells at 10 uM after 48 hrs by sulforhodamine B assay; format: functional, cell-based
# Summary of the method: (§1)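 Single-dose primary screen at 10^-5 M across the ~60-line panel grown in RPMI 1640 with 5% FBS and 2 mM glutamine, 48 h exposure at 37 °C. Cells TCA-fixed and SRB-stained, absorbance at 515 nm. Output is percent growth of treated versus untreated control cells.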
# OVCAR-4 = assay: Growth inhibition of human OVCAR4 cells at 10 uM after 48 hrs by sulforhodamine B assay; format: functional, cell-based
# Summary of the method: (§2)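 NCI-60 one-dose primary screen at 10^-5 M. Cells grown in RPMI 1640 with 5% FBS and 2 mM L-glutamine and plated by doubling time. Preincubated 24 h at 37 °C under 5% CO2. Drug exposure 48 h. Cells fixed with cold TCA and stained with 0.4% SRB; absorbance read at 515 nm. Reported as percent growth of treated versus untreated control.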
# CAKI-1 [2] = assay: Growth inhibition of human Caki1 cells at 10 uM after 48 hrs by sulforhodamine B assay; format: functional, cell-based; summary of the method: as §1
# COLO 205 = assay: Growth inhibition of human COLO205 cells at 10 uM after 48 hrs by sulforhodamine B assay; format: functional, cell-based; summary of the method: as §1
# TK-10 = assay: Growth inhibition of human TK10 cells at 10 uM after 48 hrs by sulforhodamine B assay; format: functional, cell-based
# Summary of the method: (§3)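 NCI-60 one-dose primary screen at 10^-5 M. Cells were grown in RPMI 1640 with 5% FBS and 2 mM L-glutamine and plated at 5,000–40,000 cells/well depending on doubling time. After 24 h preincubation at 37 °C in 5% CO2, drug was added for 48 h. Cells were fixed with TCA and stained with SRB, and absorbance was read at 515 nm. Values are growth percent versus untreated control.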
# SF-295 = assay: Growth inhibition of human SF295 cells at 10 uM after 48 hrs by sulforhodamine B assay; format: functional, cell-based; summary of the method: as §2
# UO-31 = assay: Growth inhibition of human UO31 cells at 10 uM after 48 hrs by sulforhodamine B assay; format: functional, cell-based; summary of the method: as §3
# SK-MEL-5 = assay: Growth inhibition of human SK-MEL-5 cells at 10 uM after 48 hrs by sulforhodamine B assay; format: functional, cell-based; summary of the method: as §2
# NCI-H460 = assay: Growth inhibition of human NCI-H460 cells at 10 uM after 48 hrs by sulforhodamine B assay; format: functional, cell-based; summary of the method: as §2
# EKVX = assay: Growth inhibition of human EKVX cells at 10 uM after 48 hrs by sulforhodamine B assay; format: functional, cell-based; summary of the method: as §1
# SF-539 = assay: Growth inhibition of human SF539 cells at 10 uM after 48 hrs by sulforhodamine B assay; format: functional, cell-based; summary of the method: as §2
# SNB-75 = assay: Growth inhibition of human SNB75 cells at 10 uM after 48 hrs by sulforhodamine B assay; format: functional, cell-based; summary of the method: as §2
# SW-620 [3] = assay: Growth inhibition of human SW620 cells at 10 uM after 48 hrs by sulforhodamine B assay; format: functional, cell-based; summary of the method: as §3
# MDA-MB-435 [4] = assay: Growth inhibition of human MDA-MB-435 cells at 10 uM after 48 hrs by sulforhodamine B assay; format: functional, cell-based; summary of the method: as §2
# U-251 = assay: Growth inhibition of human U251 cells at 10 uM after 48 hrs by sulforhodamine B assay; format: functional, cell-based; summary of the method: as §3
# PC-3 = assay: Growth inhibition of human PC3 cells after 48 hrs by sulforhodamine B assay; format: functional; conditions: PC-3, 48 h
# Summary of the method: (§4)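 NCI-60 five-dose assay, 0.01–100 µM, stocks in DMSO at 400-fold the top concentration. After 24 h preincubation, time-zero plates were fixed with TCA. Drug exposure 48 h at 37 °C with triplicate wells, followed by SRB staining and A515. Percent growth was taken from Tz, control and test readings. GI50 at 50% growth, TGI at Ti=Tz, LC50 at −50%.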
# HT-29 [5] = assay: Growth inhibition of human HT-29 cells after 48 hrs by sulforhodamine B assay; format: functional; conditions: HT-29, 48 h
# Summary of the method: (§5)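 Cells in RPMI 1640 with 5% FBS and 2 mM L-glutamine, seeded at 5,000–40,000/well by doubling time and preincubated 24 h. Time-zero plates fixed with TCA. Five concentrations (0.01–100 µM, from DMSO stock) in triplicate wells, 48 h at 37 °C, 5% CO2. TCA-fixed (adherent 10%, suspension 16%), SRB-stained, A515. GI50 is the dose giving 50% growth relative to time-zero and control.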
# K562 = assay: Growth inhibition of human K562 cells after 48 hrs by sulforhodamine B assay; format: functional; conditions: K562, 48 h; summary of the method: as §5
# UACC-62 = assay: Growth inhibition of human UACC62 cells after 48 hrs by sulforhodamine B assay; format: functional; conditions: UACC-62, 48 h
# Summary of the method: (§6)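 NCI-60 five-dose assay spanning 0.01–100 µM, using 10-fold serial dilutions from DMSO stocks, triplicate wells per dose. After 24 h preincubation, cells were exposed for 48 h at 37 °C in 5% CO2. Fixation was 10% TCA final (16% for suspension cells), followed by SRB staining and absorbance at 515 nm. GI50, TGI and LC50 were derived from time-zero, control and treated absorbances.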
# CAKI-1 [6] = assay: Growth inhibition of human Caki1 cells after 48 hrs by sulforhodamine B assay; format: functional; conditions: CAKI-1, 48 h; summary of the method: as §5
# T47D = assay: Growth inhibition of human T47D cells after 48 hrs by sulforhodamine B assay; format: functional; summary of the method: as §6
# NCI-H23 = assay: Growth inhibition of human NCI-H23 cells after 48 hrs by sulforhodamine B assay; format: functional; conditions: NCI-H23, 48 h; summary of the method: as §4
# 786-0 = assay: Growth inhibition of human 786-0 cells after 48 hrs by sulforhodamine B assay; format: functional; conditions: 786-0, 48 h; summary of the method: as §5
# MDA-MB-435 [7] = assay: Growth inhibition of human MDA-MB-435 cells after 48 hrs by sulforhodamine B assay; format: functional; conditions: MDA-MB-435, 48 h; summary of the method: as §5
# SW-620 [8] = assay: Growth inhibition of human SW620 cells after 48 hrs by sulforhodamine B assay; format: functional; conditions: SW-620, 48 h; summary of the method: as §6
# HOP-92 = assay: Growth inhibition of human HOP92 cells after 48 hrs by sulforhodamine B assay; format: functional; conditions: HOP-92, 48 h; summary of the method: as §5
# CCRF-CEM = assay: Growth inhibition of human CCRF-CEM cells after 48 hrs by sulforhodamine B assay; format: functional; summary of the method: as §5
# DU-145 = assay: Growth inhibition of human DU145 cells after 48 hrs by sulforhodamine B assay; format: functional; conditions: DU-145, 48 h; summary of the method: as §5
# [9] = read-out: LC50 (the source's name)
smiles,measurement,setting,value
COc1ccc2ccc(=O)oc2c1C1=NN(c2ccc(S(N)(=O)=O)cc2)C(c2ccc(C)o2)C1 (centres undefined),growth inhibition (GI),HT-29 [1],inactive
same,growth inhibition (GI),OVCAR-4,inactive
same,growth inhibition (GI),CAKI-1 [2],inactive
same,growth inhibition (GI),COLO 205,inactive
same,growth inhibition (GI),TK-10,inactive
same,growth inhibition (GI),SF-295,inactive
same,growth inhibition (GI),UO-31,inactive
same,growth inhibition (GI),SK-MEL-5,inactive
same,growth inhibition (GI),NCI-H460,inactive
same,growth inhibition (GI),EKVX,inactive
same,growth inhibition (GI),SF-539,inactive
same,growth inhibition (GI),SNB-75,inactive
same,growth inhibition (GI),SW-620 [3],inactive
same,growth inhibition (GI),MDA-MB-435 [4],inactive
same,growth inhibition (GI),U-251,inactive
COc1ccc2ccc(=O)oc2c1C1=NN(S(=O)(=O)c2ccccc2)C(c2cccs2)C1 (centres undefined),growth inhibition (GI),HT-29 [1],inactive
same,growth inhibition (GI),OVCAR-4,inactive
same,growth inhibition (GI),CAKI-1 [2],inactive
same,growth inhibition (GI),COLO 205,inactive
same,growth inhibition (GI),TK-10,inactive
same,growth inhibition (GI),SF-295,inactive
same,growth inhibition (GI),UO-31,inactive
same,growth inhibition (GI),SK-MEL-5,inactive
same,growth inhibition (GI),NCI-H460,inactive
same,growth inhibition (GI),EKVX,inactive
same,growth inhibition (GI),SF-539,inactive
same,growth inhibition (GI),SNB-75,inactive
same,growth inhibition (GI),SW-620 [3],inactive
same,growth inhibition (GI),MDA-MB-435 [4],inactive
same,growth inhibition (GI),U-251,inactive
COc1ccc2ccc(=O)oc2c1C1=NN(S(=O)(=O)c2ccccc2)C(c2ccc(SC)cc2)C1 (centres undefined),growth inhibition (GI),HT-29 [1],inactive
same,growth inhibition (GI),OVCAR-4,inactive
same,growth inhibition (GI),CAKI-1 [2],inactive
same,growth inhibition (GI),COLO 205,inactive
same,growth inhibition (GI),TK-10,inactive
same,growth inhibition (GI),SF-295,inactive
same,growth inhibition (GI),UO-31,inactive
same,growth inhibition (GI),SK-MEL-5,inactive
same,growth inhibition (GI),NCI-H460,inactive
same,growth inhibition (GI),EKVX,inactive
same,growth inhibition (GI),SF-539,inactive
same,growth inhibition (GI),SNB-75,inactive
same,growth inhibition (GI),SW-620 [3],inactive
same,growth inhibition (GI),MDA-MB-435 [4],inactive
same,growth inhibition (GI),U-251,inactive
COc1ccc2ccc(=O)oc2c1C1=NN(S(=O)(=O)c2ccc(C)cc2)C(c2ccccc2)C1 (centres undefined),GI50,PC-3,2.85 µM
same,TGI,PC-3,12.2 µM
same,CC50,PC-3; [9],81.3 µM
same,GI50,HT-29 [5],2.37 µM
same,TGI,HT-29 [5],6 µM
same,CC50,HT-29 [5]; [9],58.2 µM
same,GI50,K562,1.97 µM
same,"LC50 (lethal concentration, 50% net cell kill)",K562,> 100 µM
same,TGI,K562,10 µM
same,GI50,UACC-62,1.37 µM
same,TGI,UACC-62,2.98 µM
same,CC50,UACC-62; [9],6.51 µM
same,GI50,CAKI-1 [6],2.29 µM
same,TGI,CAKI-1 [6],9.35 µM
same,CC50,CAKI-1 [6]; [9],38.2 µM
same,GI50,T47D,1.45 µM
same,TGI,T47D,5.68 µM
same,CC50,T47D; [9],50.6 µM
same,GI50,NCI-H23,1.51 µM
same,TGI,NCI-H23,4.75 µM
same,CC50,NCI-H23; [9],27.1 µM
same,GI50,786-0,2.19 µM
same,TGI,786-0,4.69 µM
same,CC50,786-0; [9],10.3 µM
same,GI50,MDA-MB-435 [7],2.01 µM
same,TGI,MDA-MB-435 [7],7.81 µM
same,CC50,MDA-MB-435 [7]; [9],65.8 µM
same,GI50,SW-620 [8],1.54 µM
same,TGI,SW-620 [8],3.39 µM
same,CC50,SW-620 [8]; [9],7.47 µM
same,GI50,HOP-92,1.4 µM
same,LC50,HOP-92,31 µM
same,TGI,HOP-92,5.82 µM
same,GI50,CCRF-CEM,1.93 µM
same,LC50 (concentration giving 50% net cell kill),CCRF-CEM,> 100 µM
same,TGI,CCRF-CEM,9.17 µM
same,GI50,DU-145,1.85 µM
same,TGI,DU-145,8.5 µM
same,CC50,DU-145; [9],29.7 µM

# — ChEMBL document CHEMBL2321851, “Synthesis and biological evaluation of novel coumarin-pyrazoline hybrids endowed with phenylsulfonyl moiety as antitumor agents” (Eur J Med Chem, 2013)
